Active and inactive are the calls of the source. No cut-off for these calls is given here.
Key:
Papain = molecular target: T1, Papain (Carica papaya, UniProt P00784); test: Inhibition of Carica papaya papain by spectrofluorimetry
T1 sequence (P00784 whole entry): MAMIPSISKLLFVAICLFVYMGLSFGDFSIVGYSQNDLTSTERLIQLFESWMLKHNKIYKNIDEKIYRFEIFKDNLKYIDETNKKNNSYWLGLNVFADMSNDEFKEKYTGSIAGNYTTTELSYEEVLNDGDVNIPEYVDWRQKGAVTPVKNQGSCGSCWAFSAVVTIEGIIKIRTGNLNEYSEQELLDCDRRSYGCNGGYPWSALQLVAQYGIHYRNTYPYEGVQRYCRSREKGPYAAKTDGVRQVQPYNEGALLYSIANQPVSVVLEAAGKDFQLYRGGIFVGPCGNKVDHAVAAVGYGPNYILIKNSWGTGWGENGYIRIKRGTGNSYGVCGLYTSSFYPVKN
How it was run: (§1)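 Enzyme (papain and CatB DTT 10 mM-activated; trypsin not) incubated 5 min at 25 °C with DMSO-dissolved inhibitor, five concentrations; Z-FR-AMC started reaction, AMC ex 380/em 460 nm. Papain: phosphate 50 mM pH 6.8, EDTA 1.0 mM, 7.8 nM. CatB: Tris–HCl 50 mM pH 7.5, EDTA 5 mM, 1.0 nM. Trypsin: Tris–HCl pH 7.5, CaCl2 10 mM, 56.1 nM. IC50 from time-course dose–response; triplicate.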

Papain (Carica papaya) [1] = molecular target: T2, Papain (Carica papaya) (UniProt P00784); conditions: 0.2 uM
T2 sequence (whole entry): T1 sequence (P00784 whole entry)

Papain (Carica papaya) [2] = molecular target: T2, Papain (Carica papaya); conditions: 0.5 uM
[3] = Inhibition of trypsin by spectrofluorimetry
Cathepsin B = Cathepsin B (Homo sapiens, UniProt P07858); test: Inhibition of cathepsin B by spectrofluorimetry; how it was run: as §1
Papain (Carica papaya) [4] = molecular target: T2, Papain (Carica papaya); test: Inhibition of Carica papaya papain at 50 uM preincubated for 5 mins before addition of increasing concentration of substrate Z-FR-AMC
[5] = Inhibition of trypsin at 50 uM preincubated for 5 mins before addition of increasing concentration of substrate Z-FR-AMC
Papain (Carica papaya) [6] = molecular target: T2, Papain (Carica papaya); test: Inhibition of Carica papaya papain at 50 uM preincubated before DTT addition by fluorescence measurement
Papain (Carica papaya) [7] = molecular target: T2, Papain (Carica papaya); test: Inhibition of Carica papaya papain assessed as residual enzyme activity at 9 uM after 30 mins
[8] = Inhibition of trypsin assessed as residual enzyme activity at 10 uM after 30 mins
Cathepsin G = molecular target: T3, Cathepsin G (Homo sapiens, UniProt P08311); test: Inhibition of cathepsin G by spectrofluorimetry
T3 sequence (P08311 whole entry): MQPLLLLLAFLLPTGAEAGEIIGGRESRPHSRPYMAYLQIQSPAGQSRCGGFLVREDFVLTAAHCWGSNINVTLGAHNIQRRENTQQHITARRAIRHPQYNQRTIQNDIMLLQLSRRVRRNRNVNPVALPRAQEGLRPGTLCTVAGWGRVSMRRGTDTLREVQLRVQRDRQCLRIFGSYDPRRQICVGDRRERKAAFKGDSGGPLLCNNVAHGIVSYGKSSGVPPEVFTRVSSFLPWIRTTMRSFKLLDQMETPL

SMILES | IC50 (Papain) [µM] | inhibition (Papain (Carica papaya) [1]) | inhibition (Papain (Carica papaya) [2]) | IC50 [3] [µM] | IC50 (Cathepsin B) [µM] | inhibition (Papain (Carica papaya) [4]) | inhibition [5] | inhibition (Papain (Carica papaya) [6]) | inhibition (Papain (Carica papaya) [7]) | inhibition [8] | IC50 (Cathepsin G) [µM]
O=C(c1ccccc1)c1ccccc1 [BENZOPHENONE] | 3460 |  |  | 3470 | 289 | inactive | inactive | inactive |  |  | 
CC(=O)N[C@@H](CC(C)C)C(=O)N[C@@H](CC(C)C)C(=O)N[C@H](C=O)CCCNC(=N)N [LEUPEPTIN] |  |  |  |  | 0.047 |  |  |  |  |  | 
O=C(c1ccccc1O)c1ccc(O)cc1O | 693 |  |  | 301 | 198 | inactive | inactive | inactive |  |  | 

Further lines, results first:

IC50 (Papain) [µM] | inhibition (Papain (Carica papaya) [1]) | inhibition (Papain (Carica papaya) [2]) | IC50 [3] [µM] | IC50 (Cathepsin B) [µM] | inhibition (Papain (Carica papaya) [4]) | inhibition [5] | inhibition (Papain (Carica papaya) [6]) | inhibition (Papain (Carica papaya) [7]) | inhibition [8] | IC50 (Cathepsin G) [µM] | SMILES
0.047 | Active | Active |  |  |  |  |  |  |  |  | CC(C)C[C@H](NC(=O)[C@H]1O[C@@H]1C(=O)O)C(=O)NCCCCN=C(N)N [E-64]
131 |  |  | 104 | 103 | inactive | inactive | inactive | Active | Active |  | CC(C)=CC[C@H]1C[C@@]2(CC=C(C)C)C(=O)C(C(=O)c3ccccc3)=C(O)[C@H](C2=O)C1(C)C [GARCINIAPHENONE]
1.9 |  |  |  | 2.1 | Active |  | Active | Active |  | 2.7 | CC(C)=CCC[C@]1(C)[C@@H](CC=C(C)C)C[C@]2(CC=C(C)C)C(=O)[C@@]1(CC=C(C)C)C(=O)C(C(=O)c1ccc(O)c(O)c1)=C2O [GUTTIFERONE A]
